# From ChEMBL document CHEMBL1148105, “Bioactive metabolites from a marine-derived strain of the fungus Emericella variecolor” (2002)
# The source made the active and inactive calls. No cut-off for these calls is given here.
# Key:
# HOP-62 = assay: Growth inhibition of human HOP62 cells; type: functional
# Procedure, shortened: (§1)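 Tested in the NCI 60-cell-line screen using the standard NCI protocol, with concentrations up to 10^-4 M. Growth inhibition is reported as GI50 (M), taken from the NCI mean graphs.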
# HCT-116 = assay: Growth inhibition of human HCT116 cells; type: functional; procedure, shortened: as §1
# SK-MEL-5 = assay: Growth inhibition of human SK-MEL-5 cells; type: functional
# Procedure, shortened: (§2)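 Run in the NCI 60-cell-line screen under the standard NCI protocol. Cells were tested at concentrations up to 10^-4 M. Potency was expressed as GI50 (M), taken from the NCI mean-graph data.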
# MDA-MB-231 = assay: Growth inhibition of human MDA-MB-231 cells; type: functional; procedure, shortened: as §1
# UO-31 = assay: Growth inhibition of human UO31 cells; type: functional; procedure, shortened: as §2
# HT-29 = assay: Growth inhibition of human HT-29 cells; type: functional
# NCI/ADR-RES = assay: Growth inhibition of human NCI/ADR-RES cells; type: functional; procedure, shortened: as §1
# ACHN = assay: Growth inhibition of human ACHN cells; type: functional; procedure, shortened: as §1
# SN12C = assay: Growth inhibition of human SN12C cells; type: functional; procedure, shortened: as §2
# PC-3 = assay: Growth inhibition of human PC3 cells; type: functional; procedure, shortened: as §2
# SW-620 = assay: Growth inhibition of human SW620 cells; type: functional; procedure, shortened: as §2
# SK-OV-3 = assay: Growth inhibition of human SKOV3 cells; type: functional; procedure, shortened: as §2
# CCRF-CEM = assay: Growth inhibition of human CCRF-CEM cells; type: functional; procedure, shortened: as §1
# MOLT-4 = assay: Growth inhibition of human MOLT4 cells; type: functional; procedure, shortened: as §1
# CAKI-1 = assay: Growth inhibition of human Caki1 cells; type: functional; procedure, shortened: as §1
# Escherichia coli = assay: Antimicrobial activity against Escherichia coli at 100 ug/ml; type: functional, organism-based
# NCI-H522 = assay: Growth inhibition of human NCI-H522 cells; type: functional; procedure, shortened: as §1
# 786-0 = assay: Growth inhibition of human 786-0 cells; type: functional; procedure, shortened: as §1
# MDA-N = assay: Growth inhibition of human MDA-N cells; type: functional; procedure, shortened: as §1
# Proteus sp. = assay: Antimicrobial activity against Proteus sp. at 100 ug/ml; type: functional, organism-based
# LOX IMVI = assay: Growth inhibition of human LOXIMVI cells; type: functional; procedure, shortened: as §1
# RXF 393 = assay: Growth inhibition of human RXF393 cells; type: functional; procedure, shortened: as §2
# M14 = assay: Growth inhibition of human M14 cells; type: functional; procedure, shortened: as §1
# HCC 2998 = assay: Growth inhibition of human HCC2998 cells; type: functional; procedure, shortened: as §1
# [1] = read-out: pLC50 (the source's name) (converted)
smiles,measurement,setting,value
COc1cccc(/C=C/[C@H]2O[C@@H](C)[C@H](O)[C@@H]2O)c1CO [VARITRIOL],GI50,HOP-62,> 100 µM
same,CC50,HOP-62; [1],> 100 µM
same,TGI,HOP-62; read-out: pTGI,> 100 µM
same,GI50,HCT-116,> 100 µM
same,CC50,HCT-116; [1],> 100 µM
same,TGI,HCT-116; read-out: pTGI,> 100 µM
same,GI50,SK-MEL-5,> 100 µM
same,CC50,SK-MEL-5; [1],> 100 µM
same,TGI,SK-MEL-5; read-out: pTGI,> 100 µM
same,GI50,MDA-MB-231,> 100 µM
same,CC50,MDA-MB-231; [1],> 100 µM
same,TGI,MDA-MB-231; read-out: pTGI,> 100 µM
same,GI50,UO-31,> 100 µM
same,CC50,UO-31; [1],> 100 µM
same,TGI,UO-31; read-out: pTGI,> 100 µM
same,GI50,HT-29,> 100 µM
same,CC50,HT-29; [1],> 100 µM
same,TGI,HT-29; read-out: pTGI,> 100 µM
same,GI50,NCI/ADR-RES,> 100 µM
same,CC50,NCI/ADR-RES; [1],> 100 µM
same,TGI,NCI/ADR-RES; read-out: pTGI,> 100 µM
same,GI50,ACHN,> 100 µM
same,CC50,ACHN; [1],> 100 µM
same,TGI,ACHN; read-out: pTGI,> 100 µM
same,GI50,SN12C,> 100 µM
same,CC50,SN12C; [1],> 100 µM
same,TGI,SN12C; read-out: pTGI,> 100 µM
same,GI50,PC-3,> 100 µM
same,CC50,PC-3; [1],> 100 µM
same,TGI,PC-3; read-out: pTGI,> 100 µM
same,GI50,SW-620,> 100 µM
same,CC50,SW-620; [1],> 100 µM
same,TGI,SW-620; read-out: pTGI,> 100 µM
same,GI50,SK-OV-3,> 100 µM
same,CC50,SK-OV-3; [1],> 100 µM
same,TGI,SK-OV-3; read-out: pTGI,> 100 µM
same,GI50,CCRF-CEM,25.7 µM
same,CC50,CCRF-CEM; [1],> 100 µM
same,TGI,CCRF-CEM; read-out: pTGI (converted),70.8 µM
same,GI50,MOLT-4,> 100 µM
same,CC50,MOLT-4; [1],> 100 µM
same,TGI,MOLT-4; read-out: pTGI,> 100 µM
same,GI50,CAKI-1,> 100 µM
same,CC50,CAKI-1; [1],> 100 µM
same,TGI,CAKI-1; read-out: pTGI,> 100 µM
same,Activity,Escherichia coli,inactive
same,GI50,NCI-H522,> 100 µM
same,CC50,NCI-H522; [1],> 100 µM
same,TGI,NCI-H522; read-out: pTGI,> 100 µM
same,GI50,786-0,> 100 µM
same,CC50,786-0; [1],> 100 µM
same,TGI,786-0; read-out: pTGI,> 100 µM
same,GI50,MDA-N,> 100 µM
same,CC50,MDA-N; [1],> 100 µM
same,TGI,MDA-N; read-out: pTGI,> 100 µM
same,Activity,Proteus sp.,inactive
same,GI50,LOX IMVI,> 100 µM
same,CC50,LOX IMVI; [1],> 100 µM
same,TGI,LOX IMVI; read-out: pTGI,> 100 µM
same,GI50,RXF 393,0.162 µM
same,CC50,RXF 393; [1],> 100 µM
same,TGI,RXF 393; read-out: pTGI (converted),0.933 µM
same,GI50,M14,> 100 µM
same,CC50,M14; [1],> 100 µM
same,TGI,M14; read-out: pTGI,> 100 µM
same,GI50,HCC 2998,> 100 µM
same,CC50,HCC 2998; [1],> 100 µM
same,TGI,HCC 2998; read-out: pTGI,> 100 µM
